Sampled rows, rich in hits. Any-hit rate of the full collection: about 2.1%.
Arbovirus inh – antivirals against arbovirus infection, primary screen, cell-based, full library, 10K replicate subset; arbovirus infection cell-based antiviral screen; inhibition, % at 10 µM; 0.37% of 200,000 active; in the data active = inhibition above about 30%
ABCG2 inh – ABCG2 efflux pump inhibitors, primary screen, multiplex with ABCB1, IgMXP3 cells, flow cytometry; Broad substrate specificity ATP-binding cassette transporter ABCG2 (Homo sapiens), Q9UNQ0; JC-1 efflux; inhibition, % at 6.6 µM; 0.1% of 190,000 active; AID 1325, 2008;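 active = inhibition above 80%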;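 note: 0% = DMSO and 100% = nicardipine control wells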
Target sequence (Q9UNQ0 whole entry, looked up): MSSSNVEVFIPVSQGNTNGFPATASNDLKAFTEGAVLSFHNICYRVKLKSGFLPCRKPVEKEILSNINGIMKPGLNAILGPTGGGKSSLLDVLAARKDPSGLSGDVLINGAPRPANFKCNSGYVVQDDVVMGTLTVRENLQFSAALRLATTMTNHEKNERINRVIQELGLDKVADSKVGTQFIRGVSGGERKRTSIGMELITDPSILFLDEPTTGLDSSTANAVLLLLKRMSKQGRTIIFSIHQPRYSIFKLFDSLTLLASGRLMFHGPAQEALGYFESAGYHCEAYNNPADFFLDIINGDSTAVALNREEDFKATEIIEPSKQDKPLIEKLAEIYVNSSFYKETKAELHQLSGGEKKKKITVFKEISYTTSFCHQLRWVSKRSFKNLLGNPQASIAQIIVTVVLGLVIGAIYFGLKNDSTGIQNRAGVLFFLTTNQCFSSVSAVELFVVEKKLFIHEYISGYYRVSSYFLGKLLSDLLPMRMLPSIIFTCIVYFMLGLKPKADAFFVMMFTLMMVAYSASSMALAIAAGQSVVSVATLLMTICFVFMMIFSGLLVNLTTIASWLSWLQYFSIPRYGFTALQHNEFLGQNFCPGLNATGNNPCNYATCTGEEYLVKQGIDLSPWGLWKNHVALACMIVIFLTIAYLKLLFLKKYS
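Incubation: cells with compound and JC-1, 10 min at 25 °C, rotating, no wash / Test system: IgMXP3 (ABCG2) plus far-red-tagged CCRF-Adr (ABCB1) cells / Compound dosing: one concentration, 6.6 µM final / Also added: JC-1 fluorescent substrate / Evaluation: efflux inhibition in percent versus controls / Detection: flow cytometry, 530 nm JC-1 signal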
ABCB1 block – ABCB1 efflux pump inhibitors, primary screen, cell-based, multiplex, flow cytometry, ABCG2 counter-screen; inhibition, % at 6.6 µM; CCRF-Adr cells, JC-1 efflux; AID 1326, 2008; 0.067% of 190,000 active; ATP-dependent translocase ABCB1 (Homo sapiens), P08183; in the data active = inhibition above about 40%;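 note: 0% = vehicle and 100% = reference inhibitor; higher value means more JC-1 retained so stronger ABCB1 efflux block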
bCat nuc transl – modulators of beta-catenin nuclear translocation, primary screen, imaging, HeLa cells, immunofluorescence, high-content; nuclear translocation activity, % at 5 µM; AID 1665, 2009; 0.3% of 190,000 active;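 active = nuclear translocation activity above 50% at 5 µM, with a well cell count of 50 or more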;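 note: per-cell ratio of nuclear to cytoplasmic median beta-catenin stain intensity; plate controls were DMSO negative control for no effect and GSK-3 inhibitor IX positive control for full effect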
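Test system: human HeLa cells, native beta-catenin. Compound dosing: 5 µM primary single dose, 0.1% DMSO, 0.02–20 µM confirmation series. Incubation: compound exposure 24 h at 37°C. Detection: beta-catenin immunostaining with DAPI counterstain, 20x imaging, 6 fields/well. Read-out basis: Nuclear/cytoplasmic beta-catenin signal ratio, % activation.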
MT stabilize HCS – microtubule stabilizers in HeLa cells, primary screen, imaging, high-content imaging. HeLa tubulin immunostaining HCS, 24 h; share of cells brighter than vehicle mean+2SD. 0.83% of 200,000 active. % tubulin-high responders, % at 10 µM;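 active = plate Z-score above 3 for both tubulin-high and condensed-nucleus cell shares, with cell loss under 80%, at 10 µM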;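 note: anti alpha tubulin signal scored within the nucleus-defined area of each cell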
Autophagy HCS – autophagy modulators in MEF cells, primary screen, imaging, high-content, MEF GFP-LC3 | 0.98% of 190,000 active | calls only at 10 µM (by protocol) | MEF GFP-LC3 puncta imaging; test concentration mostly 10 µM;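 active = percentage of spot-positive cells more than 3 SD above its plate mean, without a fluorescence outlier flag or 80% toxicity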;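 note: spot-positive cell cutoff set from DMSO-treated cells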
* hit, by the source's call; i = inactive; . = not tested or not shown; + = active, no number.

SMILES	Arbovirus inh	ABCG2 inh	ABCB1 block	bCat nuc transl	MT stabilize HCS	Autophagy HCS
Cc1[nH]n(-c2ccccc2)c(=O)c1C=Nc1ccc(S(=O)(=O)NC(N)=O)cc1	.	.	.	0	.	.
N=c1n(CCN2CCOCC2)c2ccccc2n1CC(=O)c1ccc(Cl)c(Cl)c1	-10	5	1	6	6	i
O=S(=O)(NCc1cccs1)c1cccc(S(=O)(=O)N2CCCCC2)c1	2	18	1	0	6	i
COCCN1C(=O)c2ccc(C(=O)NCc3cccnc3)cc2C1=O	11	2	0	.	2	i
Cc1cccc(NC(=O)CSc2ncnc3c2oc2ccccc23)c1	-16	0	0	.	8	i
CCCCOc1ccc(Br)cc1CSC(=N)N	-37	7	1	9	16	i
O=C1C=C(Nc2ccc(O)cc2)CC(c2ccco2)C1 (stereo not given)	-22	0	14	10	46*	i
C=CCN1C(=O)C(C)(C)N(C(C)=O)c2ccccc21	5	-9	0	-2	3	i
COc1cccc(C(=O)N/N=C/C(Br)=C/c2ccccc2)c1	13	-3	-1	60*	23*	i
COC(=O)c1sccc1NC(=O)CSc1ccccc1NS(=O)(=O)c1ccc(Br)cc1	32*	1	0	-6	1	i
CSc1cc(-c2ccccc2)n(Cc2c(Cl)cccc2Cl)c(=O)c1C#N	-13	4	0	.	40*	i
CN(C)CCCNC(=O)c1cc2c3ccccc3n(C)c2s1	-13	4	1	0	2	+
Fc1ccc(C[n+]2csc3ccccc32)cc1	-4	3	1	.	1	i
COc1ccc(Cn2c(SCc3ccc(C)cc3)nc3cc(OC)c(OC)cc3c2=N)cc1Cl	-30	5	17	-1	5	i
C/C(=N\NC(=O)COc1ccc([N+](=O)[O-])cc1)C(C)(C)C	81*	5	1	.	5	i
CCOc1cc(C2C3=C(CCCC3=O)OC3=C2C(=O)CCC3)cc([N+](=O)[O-])c1O	13	1	1	-1	3	i
CCN1CCN(c2cc(C)c3cc(NC(=O)c4ccc(Br)o4)ccc3n2)CC1	-27	4	2	2	25*	+
O=C(CCCl)N1CCCC2(CCCCC2)C1	.	.	.	0	.	.
CSc1nn2cc(CCN3CCOCC3)c(-c3ccc(F)cc3)nc2c1C#N	13	7	7	-3	3	+
CCSC1=NSC2=NC(=O)/C(=C\c3coc4ccccc4c3=O)C(=N)N12	31*	+	29	-2	3	i
Fc1ccccc1CSCc1nc2ccccc2[nH]1	0	8	1	-1	3	+
CCOC(=O)C1(C/C(C)=N/NC(N)=O)CC(C)(C)OC1=O (stereo not given)	3	1	0	1	2	i
CC(=O)Nc1ccc(N=Cc2c(O)c(C(=O)Nc3ccccc3)cc3ccccc23)cc1	-19	103*	70*	-3	6	i
N=c1c2c(-c3ccccc3)c(-c3ccccc3)n(Cc3ccccc3)c2ncn1CCCn1ccnc1	-44	4	1	2	35	+
Cc1ccc(-c2csc(NC(=O)/C=C/c3ccco3)c2C(=O)O)cc1	71*	-3	-1	0	3	i
SMILES	Arbovirus inh	ABCG2 inh	ABCB1 block	bCat nuc transl	MT stabilize HCS	Autophagy HCS
O=c1[nH]cc([N+](=O)[O-])cc1Br	13	8	1	0	4	+
CCN1CCN(c2cc(C)c3cc(NC(=O)c4ccncc4)ccc3n2)CC1	-7	-6	-2	1	2	i
Cc1ccc2cccc(Oc3ccc([N+](=O)[O-])cc3[N+](=O)[O-])c2n1	-3	8	1	.	16*	i
Cc1ccc(-n2cccc2/C=C2/C(=N)N3C(=NC2=O)SN=C3S(C)(=O)=O)cc1	47*	-1	0	-1	2	i
CC(C)Nc1ccc(Nc2ccnc3cc4ccccc4cc23)cc1	.	.	.	-2	.	.
COc1ccc(C(=O)Nc2cc(C(C)=O)c(C)oc2=O)cc1	6	3	0	-1	7	i
CN(C)CCCNC(=O)CCc1ncc(C(F)(F)F)cc1Cl	21	1	0	2	2	i
O=C(c1ccc([N+](=O)[O-])cc1)N(Cc1ccc(Cl)cc1Cl)N1C(=O)CCCC1=O	3	8	1	8	3	i
CCSc1ncc(Cl)c(C(=O)Nc2sc3c(c2C(=O)NCc2cccnc2)CCCC3)n1	-6	2	1	-1	3	i
CC1=C(C#N)C(c2cccnc2)C2=C(N1)c1ccccc1C2=O (stereo not given)	-5	2	0	-2	1	i
O=C(CO/N=C/c1cccc([N+](=O)[O-])c1)Nc1ccc2ccccc2c1	11	0	0	-4	1	i
CCn1nc(C)c(NC(=O)Nc2cccc(Cl)c2Cl)c1C	32*	2	2	-2	5	i
CC(=O)Nc1ccc(S(=O)(=O)N2CCN(c3cccc(C)c3C)CC2)cc1	-13	4	1	5	14*	i
O=C(O)CNC(=S)N(Cc1ccccc1)Cc1cccnc1	9	17	1	-2	3	+
CCOC(=O)c1c(-c2ccccc2)csc1NC(=O)/C(C#N)=C/c1ccc(OC)c(OC)c1	-8	2	0	1	4	+
Cc1sc(-c2cccnc2)nc1OC(=O)C1CC1	1	0	0	-2	5	i
O=C1/C(=C/c2cccnc2)CC/C1=C\c1cccnc1	-6	5	1	0	3	i
O=C(Nc1ccc2c(c1)OCO2)c1ccc(NC2CC2)c([N+](=O)[O-])c1	-28	24	1	8	28*	i
COCCn1c(-c2ccc(OC)cc2)cnc1SCC(=O)Nc1ccc(OC)cc1OC	3	-1	1	-1	4	i
O=C(Nc1scc(-c2ccc(F)cc2)c1C(=O)O)c1ccco1	35*	1	0	-5	4	i
COc1ccc(N2CC(C(=O)Nc3nccs3)CC2=O)cc1 (stereo not given)	4	3	1	-2	3	i
